Screening data deposited in PubChem by The Scripps Research Institute Molecular Screening Center.
Sampled rows, rich in hits. Any-hit rate of the full collection: about 2.5%.
E coli Lon inh: inhibitors of E. coli Lon protease | purified E. coli Lon protease, fluorescence polarization | inhibition, % at 7.94 µM | actives 0.42% (n = 360,000); in the data active = inhibition above about 13%, passing the limit was not always enough;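 note: 0% = enzyme with probe and DMSO and 100% = no enzyme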
GSTO1 counter: counter-screen for RBBP9 inhibitors: inhibitors of human GSTO1; P78417; recombinant GSTO1, activity-based probe fluorescence polarization; inhibition, % at 5.96 µM; actives 1.1% (n = 300,000);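 active = inhibition above the campaign mean inhibition plus 3 SD, cut at about 35% in these data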;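 note: 0% = GSTO1-1 with DMSO and 100% = wells lacking GSTO1-1 enzyme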
Target sequence (P78417 whole entry, looked up): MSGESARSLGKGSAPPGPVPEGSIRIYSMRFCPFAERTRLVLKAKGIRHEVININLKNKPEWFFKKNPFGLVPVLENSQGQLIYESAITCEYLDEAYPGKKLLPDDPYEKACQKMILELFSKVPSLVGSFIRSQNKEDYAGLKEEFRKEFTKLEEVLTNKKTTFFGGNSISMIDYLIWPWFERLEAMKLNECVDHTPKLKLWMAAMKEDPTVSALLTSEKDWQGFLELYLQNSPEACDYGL
PAD4 inh: blocks human protein arginine deiminase 4; Q9UM07; recombinant PAD4, RCA probe fluorescence polarization; inhibition, % at 6.36 µM; actives 0.41% (n = 330,000);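 active = percent inhibition above a cutoff equal to the mean of all tested compounds plus 3 SD, cut at about 15% in these data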;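 note: 0% = PAD4 with RCA probe and DMSO and 100% = probe without PAD4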
PRMT1 inh: PRMT1 (human) inhibition, primary screen. AID 652257. inhibition, % at 2.79 µM. recombinant PRMT1, activity-based probe fluorescence polarization. actives 1.3% (n = 370,000);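 active = inhibition above about 21% made by adding two undisclosed values, limit read from the data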
Target sequence (Q99873 whole entry, looked up): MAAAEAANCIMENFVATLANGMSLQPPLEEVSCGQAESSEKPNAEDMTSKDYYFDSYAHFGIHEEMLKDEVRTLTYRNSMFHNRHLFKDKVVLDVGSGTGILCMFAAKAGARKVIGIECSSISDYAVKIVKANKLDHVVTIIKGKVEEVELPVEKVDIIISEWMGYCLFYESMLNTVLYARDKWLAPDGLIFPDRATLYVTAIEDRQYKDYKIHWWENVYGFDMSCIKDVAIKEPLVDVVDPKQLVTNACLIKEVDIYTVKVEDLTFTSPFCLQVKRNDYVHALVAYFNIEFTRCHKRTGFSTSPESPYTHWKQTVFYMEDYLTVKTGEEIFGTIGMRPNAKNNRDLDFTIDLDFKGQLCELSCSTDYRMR
TDP2 absorb: blocks human TDP2 phosphodiesterase activity; O95551; recombinant TDP2, T5PNP hydrolysis, p-nitrophenol absorbance 415 nm; inhibition, % at 12.8 µM; actives 0.34% (n = 370,000); AID 720702;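 active = inhibition above the mean of all tested compounds plus 3 SD, set per campaign, cut at about 25% in these data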;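 note: 0% = DMSO with enzyme and 100% = buffer with substrate but no TDP2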
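System – recombinant human TDP2 · Quantity – TDP2 enzyme at 120 nM final · Doses – single concentration, 12.8 µM nominal, with 1% DMSO · Incubation – 2 h at 37 °C · Measured by – epi absorbance of p-nitrophenol freed from T5PNP by hydrolysis · Read-out – % inhibition relative to enzyme-containing and enzyme-free wells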
GSTO1 inh conf: GSTO1 (human) inhibition, confirmation; recombinant GSTO1, probe fluorescence polarization; shares compounds with GSTO1 counter; inhibition, % at 5.96 µM; AID 2176; actives 54% (n = 2,400);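 active = inhibition above the primary screen's cutoff, its mean inhibition plus 3 SD, cut at about 35% in these data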;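 note: loss of polarization as inhibitors block binding of rhodamine sulfonate ester activity probe; 0% = GSTO1 with DMSO and 100% = wells lacking GSTO1 enzyme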
GSTO1 ABPP inh: blocks recombinant human glutathione S-transferase omega 1. shares compounds with GSTO1 counter. recombinant GSTO1, gel ABPP SE-Rh probe fluorescence. inhibition, % at 1 µM. actives 30% (n = 130);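 active = inhibition of the enzyme GSTO1 above about 75%, limit read from the data; inactive = inhibition below that limit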
The depositor's hits bear a star; / = no result given.

SMILES	E coli Lon inh	GSTO1 counter	PAD4 inh	PRMT1 inh	TDP2 absorb	GSTO1 inh conf	others
Cc1ccccc1-n1ncc2c([N+](=O)[O-])cc([N+](=O)[O-])cc21	-3	39*	-8	2	-3	3
CC(=O)c1ccc(NC(=O)c2ccc3nc(-c4ccco4)c(-c4ccco4)nc3c2)cc1	-6	68*	-16	/	/	29
O=C(Cc1ccsc1)N1CCN(S(=O)(=O)c2ccccc2F)CC1	0	/	1	2	-7	/
O=C(CCl)Nc1nc(-c2ccco2)c(-c2ccco2)s1	-20	88*	3	32*	5	88*
CC(=O)NNc1cc(N2CCOCC2)nc(N2CCOCC2)n1	-14	4	3	-6	10	/
COC(=O)c1ccc(=O)c2nc3/c(=C/O)c(O)cc(=O)c3[nH]c12	-2	75*	14	29*	3	71*
Cc1ccc(N(Cc2cc(=O)[nH]c3ccccc23)C(=O)CCl)c(C)c1	0	64*	4	3	-8	75*	GSTO1 ABPP inh=27
CC1Oc2cc3oc4c(O)c(O)ccc4c(=O)c3c(O)c2C1(C)C (stereo unspecified)	8	45*	-2	/	/	6
O=C(NC1CCCCC1)C(c1cccnc1)N(C(=O)CCl)c1ccc(F)cc1 (stereo unspecified)	-8	95*	3	1	3	97*	GSTO1 ABPP inh=82*
COc1ccc2cc(C3(C)NC(=O)N(CC(=O)NCCC4=CCCCC4)C3=O)ccc2c1 (stereo unspecified)	3	2	-1	-1	0	/
COc1ccccc1CCn1cnc(-c2ccccc2F)c1CC(C)C	/	/	/	9	-6	/
CCOC(=O)c1c(N)sn(-c2ccccc2)c1=S	0	1	1	1	5	/
CCc1cc(C(=O)N=Nc2c(O)[nH]c3c(Br)cc(Br)cc23)c2ccccc2n1	-11	75*	-12	0	6	20
Cc1[nH]c2ccccc2c1C(=O)COC(=O)c1ccc([N+](=O)[O-])s1	-7	52*	-13	-10	16	20
COC(=O)CN1C(=O)C2(C(C#N)=C(N)Oc3c2c(C)nn3-c2ccccc2)c2ccccc21 (stereo unspecified)	-5	42*	-3	3	-20	15
COC(=O)c1ccccc1NCc1cc(=O)oc2cc(O)c(O)cc12	-10	43*	9	6	1	10
CC(C)C[C@@H]1COc2cc(Br)ccc2S(=O)(=O)N1Cc1cn(CCC2OCCCO2)nn1	/	/	/	6	-6	/
N#Cc1c(SCC(N)=O)nc2c(c1-c1ccncc1)CCCC2	4	2	-1	5	-12	/
Cc1ccc(-n2c(Cc3cccs3)nnc2SCc2ccc(C#N)cc2)cc1	/	/	/	-3	-1	/
NC1=[N+](Cc2ccccc2)C[C@H]2C(=C3CCCC[C@H]3n3c(=O)n(-c4ccccc4)c(=O)n32)N1	/	/	/	0	-2	/
CCN(CC(=O)NCc1ccc(Cl)cc1)C(=O)CSCC(=O)Nc1cccc(C)c1	-7	44*	-3	1	0	8
Cc1ccc(-n2c(O)c(/C=N/Nc3ccc(S(=O)(=O)N4CCOCC4)cc3[N+](=O)[O-])c3ccccc3c2=O)c(C)c1	24	38*	-6	2	5	62*
COC(=O)c1ccc(S(=O)(=O)N2CCC(NC(=O)Cc3ccccc3)CC2)cc1	/	/	/	-4	7	/
O=C(COC(=O)/C=C/c1ccc([N+](=O)[O-])cc1)Nc1ccc(F)cc1	-6	/	0	-1	-8	/
Cc1nnc(NC(=O)c2cc(-c3ccco3)nc3ccccc23)s1	-11	40*	-8	18	-1	10
SMILES	E coli Lon inh	GSTO1 counter	PAD4 inh	PRMT1 inh	TDP2 absorb	GSTO1 inh conf	others
COC1=C(N)C(=O)c2nc(C)ccc2C1=O	-4	/	/	5	21	/
O=C(Nc1ccc(Cl)cn1)c1ccc(COc2ccccc2Br)o1	2	63*	1	-3	1	3
C/C(=N\NC(=O)c1cc(O)ccc1O)c1cccc(NC(=O)c2ccc(Cl)cc2)c1	3	85*	-6	18	14	19
Cc1c(C(C)(C)C)s/c(=N/S(=O)(=O)c2ccccc2)n1C	-10	0	1	1	0	/
CC1C(=O)NN=C1c1ccc([N+](=O)[O-])cc1 (stereo unspecified)	-3	/	/	4	-1	/
O=C(O)C1Nc2ccc(OC(F)(F)F)cc2C2C=CCC12 (stereo unspecified)	/	48*	1	/	/	19
COc1ccc(S(=O)(=O)N2CCOC2CNC(=O)C(=O)NCCc2ccccc2OC)cc1 (stereo unspecified)	-12	4	-4	-4	14	/
COc1ccccc1CNS(=O)(=O)CCNC1CC1	-5	/	/	6	6	/
Cc1cc(Cl)ccc1NC(=O)/N=C1/NC(=O)CS1	-1	/	/	0	7	/
CCN(CC)CCn1c(SCC(=O)Nc2ccc(F)cc2)nc2c(sc3ccccc32)c1=O	/	10	1	/	/	/
Cc1cc(Nc2cccc(C(=O)O)c2)n2ncnc2n1	-2	86*	-2	2	8	5
Cc1ccc(N=Cc2ccc[nH]2)c(O)c1	-2	38*	-18	6	-2	2
CC(Oc1ccccc1)C(=O)N=Nc1c(O)[nH]c2ccc([N+](=O)[O-])cc12 (stereo unspecified)	-1	61*	-13	3	4	74*
CCCc1c(C(=O)N/N=C(/C)c2ccncc2)nnn1-c1nonc1N	-3	2	-8	7	-22	/
CCN(CC)S(=O)(=O)c1ccc(C)c(NC(=O)COC(=O)C=C(C)C)c1	5	7	1	4	-1	/
COC(=O)C1CN(Cc2ccc(F)cc2)CCS(=O)(=O)N1Cc1ccc(C)cc1 (stereo unspecified)	/	/	/	-5	-9	/
CC1(C)CC(=O)C2=C(C1)N(C1CCCCC1)C(=O)C2(O)C(F)(F)F (stereo unspecified)	-2	65*	4	-2	-7	6
O=C(c1ccc2nc(-c3ccco3)c(-c3ccco3)nc2c1)N1CCN(c2ncccn2)CC1	4	68*	-6	35*	11	22
COc1ccc(S[C@]2(C(=O)N3CCOCC3)CC(=O)N(c3ccsc3)[C@@H]2c2ccc(OC)cc2)cc1	/	/	/	0	-10	/
COc1ccc(S(=O)(=O)N2CCOCC2)cc1NC(=O)c1cc2ccccc2o1	-16	/	/	-1	4	/
